Published values collected from several papers.
Each line is one published result; the experiments were not run side by side.
Target: ALK tyrosine kinase receptor (ALK, Homo sapiens, UniProt Q9UM73)

Cc1cc(-c2cc(C#N)ccc2O[C@@H]2C[C@@H]2c2ccc(F)cc2F)n[nH]1  IC50 (enzyme activity; inhibitor; TR-FRET): 1.3 µM
CCn1ncc2c1-c1cnc(N)c(c1)O[C@H](C)c1cc(F)ccc1-c1nn(C)nc1C2  IC50 (enzyme activity; inhibitor; radiometric): 0.0011 µM
Cc1cc(-c2cccc(C#N)c2)n[nH]1  IC50 (enzyme activity; inhibitor; TR-FRET): 51 µM
COc1cccc(Nc2cnc3[nH]c4ccc(CCc5ccccc5)cc4c3c2)c1  IC50 (enzyme activity; inhibitor; ELISA): > 10 µM
Cc1cc(Nc2cc(CN3CCOCC3)c3nc(C)c(Cc4ccc(Cl)cc4F)n3n2)n[nH]1  IC50 (enzyme activity; inhibitor; TR-FRET): 0.138 µM
Cc1cc(-c2cccc(Cl)c2)n[nH]1  IC50 (enzyme activity; inhibitor; TR-FRET): 66 µM
O=[N+]([O-])c1cccc(-c2cnc3[nH]c4ccccc4c3c2)c1  IC50 (enzyme activity; inhibitor; ELISA): > 10 µM
CC(C)(C)n1nc(-c2ccc3nc(OC4CC4)ccc3c2)c(C(N)=O)c1N  IC50 (cell-free assay): > 10 µM
COc1ccc2c(Oc3ccc4c(C(=O)Nc5ccccc5N)cccc4c3)ccnc2c1  IC50 (enzyme activity; inhibitor): > 0.5 µM
C=CC(=O)Nc1cc(Nc2nccc(Nc3cc(Cl)c(F)cc3C(C)(C)O)n2)c(OC)cc1N1CC[C@@H](N(C)C)C1  IC50 (enzyme activity; inhibitor; with preincubation): 1.17 µM
Clc1cnc2[nH]c3ccc(-c4ccc(N5CCOCC5)cn4)cc3c2c1  IC50 (enzyme activity; inhibitor; ELISA): > 10 µM
CC(C)(C)n1nc(-c2cnc3cc(OC4CC4)ccc3c2)c(C(N)=O)c1N  IC50 (cell-free assay): > 10 µM
Cc1cc(-c2ccnc(C#N)c2)n[nH]1  IC50 (enzyme activity; inhibitor; TR-FRET): 130 µM
c1ccc(CCc2ccc3[nH]c4ncc(-c5ccc6c(c5)OCO6)cc4c3c2)cc1  IC50 (enzyme activity; inhibitor; ELISA): > 10 µM
